According to ChEMBL document CHEMBL5107950, “Structure-based design of haloperidol analogues as inhibitors of acetyltransferase Eis from Mycobacterium tuberculosis to overcome kanamycin resistance” (RSC Med Chem, 2021):
Converted amounts (≈) assume the structure as drawn. The source made the active and inactive calls. The rule behind the calls is not given here.

How the values were obtained:
[1] = system: Mycobacteroides abscessus; experiment: Antibacterial activity against Mycobacterium abscessus ATCC 19977 assessed as inhibition of bacterial growth incubated upto 3 weeks hrs by resazurin dye based double-dilution method; assay type: functional; conditions: ATCC 19977, 504 h
Procedure, shortened: (§1)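 Double-dilution broth MIC. Media: M. smegmatis, Mueller-Hinton; M. abscessus, 7H9 + 0.05% Tween80 + 0.4% glycerol; mc²6230, 7H9 + 0.05% tyloxapol, 0.5% glycerol, 10% OADC, 0.2% casamino acids, 24 µg/mL pantothenate; other mycobacteria, 7H9 + 0.05% Tween80, 0.4% glycerol, 10% ADC. Inoculum from agar set to 0.5 McFarland, then diluted 1:100.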

J774.A1 [2] = experiment: Cytotoxicity against mouse J774.A1 cells assessed as reduction in cell viability at 25 uM incubated for 24 hrs by resazurin assay; assay type: toxicity, cell-based; conditions: j774.a1, 24 h
Procedure, shortened: (§2)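 Resazurin viability assay in DMEM + 10% FBS, 1% penicillin/streptomycin, 37 °C, 5% CO₂. Seeding: HEK-293 and J774A.1 at 1×10^4 cells/mL, A549 at 5×10^3 cells/mL. After 24 h, compounds added (0.78-200 μM, 0.5% DMSO final). Resazurin added 24 h later, read after 6 h. 1% Triton X as positive control. Quadruplicate.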

[3] = system: Mycolicibacterium smegmatis; experiment: Synergistic antibacterial activity against Mycobacterium smegmatis mc2 155 assessed as fold reduction in MIC value at 8 ug/ml in presence of spectinomycin by checkerboard assay; assay type: functional; conditions: dose 8 µg/ml
[4] = system: Mycobacterium tuberculosis; experiment: Antibacterial activity against Mycobacterium tuberculosis H37Ra ATCC NRS22 assessed as inhibition of bacterial growth incubated upto 3 weeks hrs by resazurin dye based double-dilution method; assay type: functional; conditions: H37Ra ATCC NRS22, 504 h; procedure, shortened: as §1
[5] = system: Mycolicibacterium smegmatis; experiment: Antibacterial activity against Mycobacterium smegmatis mc2 155 assessed as inhibition of bacterial growth incubated upto 3 weeks hrs by resazurin dye based double-dilution method; assay type: functional; conditions: mc2 155, 504 h; procedure, shortened: as §1
[6] = system: Mycobacterium tuberculosis; experiment: Antibacterial activity against Mycobacterium tuberculosis K204 assessed as inhibition of bacterial growth at 100 uM incubated for 24 hrs by Alamar blue assay; assay type: functional, organism-based
A549 [7] = experiment: Cytotoxicity against human A549 cells assessed as reduction in cell viability at 25 uM incubated for 24 hrs by resazurin assay; assay type: toxicity, cell-based; conditions: a549, 24 h; procedure, shortened: as §2
[8] = system: Mycolicibacterium smegmatis; experiment: Synergistic antibacterial activity against Mycobacterium smegmatis mc2 155 assessed as fold reduction in MIC value at 8 ug/ml in presence of clarithromycin by checkerboard assay; assay type: functional; conditions: dose 8 µg/ml
Escherichia coli = experiment: Antibacterial activity against Escherichia coli MC1061 assessed as inhibition of bacterial growth incubated upto 3 weeks hrs by resazurin dye based double-dilution method; assay type: functional, organism-based
[9] = Metabolic stability in mouse liver microsomes at 2 to 4 uM incubated for 30 mins by LC-MS/MS analysis; assay type: ADME, Microsome; conditions: dose 2-4 µM, read-out: Stability
HEK293 [10] = experiment: Cytotoxicity against human HEK293 cells assessed as reduction in cell viability at 25 uM incubated for 24 hrs by resazurin assay; assay type: toxicity, cell-based; conditions: hek293, 24 h; procedure, shortened: as §2
[11] = system: Mycobacterium tuberculosis; experiment: Antibacterial activity against Mycobacterium tuberculosis H37Rv assessed as inhibition of bacterial growth at 100 uM incubated for 24 hrs by Alamar blue assay; assay type: functional, organism-based
[12] = Metabolic stability in human liver microsomes at 2 to 4 uM incubated for 30 mins by LC-MS/MS analysis; assay type: ADME, Microsome; conditions: dose 2-4 µM, read-out: Stability
Mycobacterium avium [13] = experiment: Antibacterial activity against Mycobacterium avium ATCC 25921 assessed as inhibition of bacterial growth incubated upto 3 weeks hrs by resazurin dye based double-dilution method; assay type: functional; conditions: ATCC 25921, 504 h; procedure, shortened: as §1
N-acetyltransferase Eis [14] = target: T1, N-acetyltransferase Eis (Mycobacterium tuberculosis (strain ATCC 25618 / H37Rv), UniProt P9WFK7); experiment: Inhibition of Mycobacterium tuberculosis Eis assessed as Eis-mediated kanamycin acetylation preincubated for 10 mins followed by substrate addition and measured for 2 to 5 mins using acetyl-CoA as substrate in presence of kanamycin by UV-Vis spectroscopy analysis
T1 sequence (P9WFK7 whole entry): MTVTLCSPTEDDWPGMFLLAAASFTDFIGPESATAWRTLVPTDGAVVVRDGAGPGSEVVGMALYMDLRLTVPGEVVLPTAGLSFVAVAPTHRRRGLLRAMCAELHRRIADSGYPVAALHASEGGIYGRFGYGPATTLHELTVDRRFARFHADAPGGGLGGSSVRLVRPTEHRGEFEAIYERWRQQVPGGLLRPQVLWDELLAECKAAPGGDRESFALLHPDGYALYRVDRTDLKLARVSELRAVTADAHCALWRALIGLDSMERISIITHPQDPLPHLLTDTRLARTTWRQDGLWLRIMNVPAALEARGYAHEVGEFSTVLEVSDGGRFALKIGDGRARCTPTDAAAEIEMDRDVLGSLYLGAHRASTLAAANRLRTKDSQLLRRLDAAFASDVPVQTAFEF
Procedure, shortened: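 Recombinant Eis (1 µM) mixed with KAN (400 µM) in 50 mM Tris-HCl pH 8.0 and preincubated 10 min with 5-fold serially diluted inhibitor (10% DMSO in buffer). Reaction started with AcCoA and DTNB (2 mM each, as added). Absorbance read every 30 s for 20 min. Initial rates (first 2-5 min) fitted to Hill plot for IC50. At least triplicate.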

[15] = system: Mycobacterium intracellulare; experiment: Antibacterial activity against Mycobacterium intracellulare ATCC 13950 assessed as inhibition of bacterial growth incubated upto 3 weeks hrs by resazurin dye based double-dilution method; assay type: functional; conditions: ATCC 13950, 504 h; procedure, shortened: as §1
[16] = system: Mycobacterium tuberculosis; experiment: Potentiation of kanamycin-induced antibacterial activity against Mycobacterium tuberculosis K204 assessed as kanamycin MIC incubated for 1 day followed by kanamycin addition for 6 days and by Alamar blue assay; assay type: functional; conditions: K204, 168 h, time 7 day
Procedure, shortened: (§3)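 Mtb in 7H9 + 10% ADC, 0.05% Tween 80, 0.4% glycerol at 37 °C. Inoculum adjusted to OD600 0.2, diluted 1:25. Cells preincubated 24 h at 37 °C with compound (100 µL of 200 µM solution). KAN then added: H37Rv at 2.5 and 1.25 µg/mL; K204 at 10, 5, 2.5, 1.25 µg/mL. Incubated 6 days, AlamarBlue added, colour read at 24 and 48 h. MIC = lowest KAN with no colour change. At least twice in duplicate.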

J774.A1 [17] = experiment: Cytotoxicity against mouse J774.A1 cells assessed as reduction in cell viability at 100 uM incubated for 24 hrs by resazurin assay; assay type: toxicity, cell-based; conditions: j774.a1, 24 h; procedure, shortened: as §2
[18] = system: Mycobacterium tuberculosis; experiment: Potentiation of kanamycin-induced antibacterial activity against Mycobacterium tuberculosis H37Rv assessed as kanamycin MIC incubated for 1 day followed by kanamycin addition for 6 days and by Alamar blue assay; assay type: functional; conditions: 168 h, time 7 day; procedure, shortened: as §3
J774.A1 [19] = experiment: Cytotoxicity against mouse J774.A1 cells assessed as reduction in cell viability at 50 uM incubated for 24 hrs by resazurin assay; assay type: toxicity, cell-based; conditions: j774.a1, 24 h; procedure, shortened: as §2
A549 [20] = experiment: Cytotoxicity against human A549 cells assessed as reduction in cell viability at 50 to 200 uM incubated for 24 hrs by resazurin assay; assay type: toxicity, cell-based; conditions: a549, 24 h, dose 50-200 µM; procedure, shortened: as §2
HEK293 [21] = experiment: Cytotoxicity against human HEK293 cells assessed as reduction in cell viability at 200 uM incubated for 24 hrs by resazurin assay; assay type: toxicity, cell-based; conditions: hek293, 24 h; procedure, shortened: as §2
N-acetyltransferase Eis [22] = target: T1, N-acetyltransferase Eis; experiment: Competitive inhibition of Mycobacterium tuberculosis Eis assessed as reduction in Eis-mediated kanamycin acetylation preincubated for 10 mins followed by substrate addition and measured for 2 to 5 mins using acetyl-CoA as substrate in presence of kanamycin by Lineweaver-Burk plot analysis
Procedure, shortened: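 Same DTNB-coupled Eis acetylation assay used for IC50, run as Michaelis-Menten kinetics with inhibitor at 0-1 μM. Vmax and Km from these fits used to determine mode of inhibition. Quadruplicate.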

[23] = system: Mycobacterium intracellulare; experiment: Antibacterial activity against Mycobacterium intracellulare ATCC 13950 in presence of spectinomycin by checkerboard assay; assay type: functional, organism-based
Procedure, shortened: (§4)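 Checkerboard in 96-well plates. Antibiotic two-fold serially diluted along columns, haloperidol derivative two-fold along rows. Bacteria prepared as for the MIC determination. MICs alone and in combination used to calculate FICI. At least duplicate independent trials.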

[24] = system: Mycobacteroides abscessus; experiment: Synergistic antibacterial activity against Mycobacterium abscessus ATCC 19977 assessed as reduction in bacterial growth presence of spectinomycin by checkerboard assay; assay type: functional, organism-based; procedure, shortened: as §4
[25] = system: Mycobacteroides abscessus; experiment: Synergistic antibacterial activity against Mycobacterium abscessus ATCC 19977 in presence of clofazimine by checkerboard assay; assay type: functional, organism-based; procedure, shortened: as §4
Mycobacterium avium [26] = experiment: Antibacterial activity against Mycobacterium avium ATCC 25921 in presence of clarithromycin by checkerboard assay; assay type: functional, organism-based; procedure, shortened: as §4
[27] = system: Mycolicibacterium smegmatis; experiment: Synergistic antibacterial activity against Mycobacterium smegmatis mc2 155 assessed as fold reduction in MIC value at 8 ug/ml in presence of clofazimine by checkerboard assay; assay type: functional, organism-based; conditions: dose 8.0 µg/ml
[28] = system: Mycobacterium tuberculosis; experiment: Synergistic antibacterial activity against Mycobacterium tuberculosis H37Ra ATCC NRS22 in presence of spectinomycin by checkerboard assay; assay type: functional, organism-based; procedure, shortened: as §4
[29] = system: Mycobacterium intracellulare; experiment: Antibacterial activity against Mycobacterium intracellulare ATCC 13950 in presence of clofazimine by checkerboard assay; assay type: functional, organism-based; procedure, shortened: as §4
Mycobacterium avium [30] = experiment: Antibacterial activity against Mycobacterium avium ATCC 25921 in presence of clofazimine by checkerboard assay; assay type: functional, organism-based; procedure, shortened: as §4
Mycobacterium avium [31] = experiment: Antibacterial activity against Mycobacterium avium ATCC 25921 in presence of spectinomycin by checkerboard assay; assay type: functional, organism-based; procedure, shortened: as §4
[32] = system: Mycobacterium intracellulare; experiment: Antibacterial activity against Mycobacterium intracellulare ATCC 13950 in presence of clarithromycin by checkerboard assay; assay type: functional, organism-based; procedure, shortened: as §4

SMILES | MIC [1] | fold change (FC) [3] | MIC [4] | MIC [5] | fold change (FC) [8] | remaining at 0.5 h [9] | remaining at 0.5 h [12] | MIC (Mycobacterium avium [13]) | IC50 (N-acetyltransferase Eis [14]) | MIC [15] | MIC [16] | MIC [18] | Ki (N-acetyltransferase Eis [22]) | also measured
CC(C)(C)c1ccc(C(=O)CCCN2CCC(O)(c3ccc(Cl)cc3)CC2)cc1 | > 62.5 µM | 16 | 3.9 µM (≈ 1.61 µg/mL) | 15.6 µM (≈ 6.46 µg/mL) | 4 | 68% | 60% | 7.8 µM (≈ 3.23 µg/mL) | > 200000 nM | 7.8 µM (≈ 3.23 µg/mL) | – | – | – | Activity (J774.A1 [2]): Toxic; inhibition [6]: Active; Activity (A549 [7]): Toxic; inhibition (Escherichia coli): Active; Activity (HEK293 [10]): Toxic; inhibition [11]: Active
O=C(CCCN1CCC(O)(c2ccc(Cl)cc2)CC1)c1ccc(F)cc1 [HALOPERIDOL] | > 62.5 µM | 16 | 31.3 µM (≈ 11.8 µg/mL) | > 62.5 µM | 4 | – | – | 62.5 µM (≈ 23.5 µg/mL) | 390 nM | 62.5 µM (≈ 23.5 µg/mL) | 5 µg/mL | ≤ 1.25 µg/mL | 390 nM | Activity (J774.A1 [17]): Toxic; Activity (J774.A1 [19]): 100%; Activity (A549 [20]): 70%; Activity (HEK293 [21]): Non-Toxic
O=C(CCCN1CCC(O)(c2ccc(F)cc2)CC1)c1ccc(F)cc1 | > 62.5 µM | 16 | > 62.5 µM | > 62.5 µM | 4 | – | – | > 62.5 µM | 760 nM | > 62.5 µM | 5 µg/mL | ≤ 1.25 µg/mL | 910 nM | –
O=C(CCCN1CCC(O)(c2ccc(Br)cc2)CC1)c1ccc(Cl)cc1 | > 62.5 µM | 16 | 7.8 µM (≈ 3.41 µg/mL) | 31.3 µM (≈ 13.7 µg/mL) | 4 | 83% | 36% | > 62.5 µM | 1100 nM | 62.5 µM (≈ 27.3 µg/mL) | 10 µg/mL | ≤ 1.25 µg/mL | – | Activity [23]: Active; Activity [24]: Active; Activity [25]: Active; Activity (Mycobacterium avium [26]): Active; Activity [27]: Active; Activity [28]: Active; Activity [29]: Active; Activity (Mycobacterium avium [30]): Active; Activity (Mycobacterium avium [31]): Active; Activity [32]: Active
